This is one part of a sample in which hits are shown more often than they occur.
Insulin prom act: TRM-6 insulin promoter activation; TRM-6 cells, insulin promoter eGFP reporter, imaging; plate-scaled: unstimulated 0, stimulated control 100; activation, % at 2 µM; hit rate 0.81% among 130,000;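 active means activation at 2 µM above a set limit, confirmed on inspection of the cell images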;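 further: share of cells whose green reporter signal exceeds an intensity cutoff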
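material = TRM-6 human fetal islet cells, insulin promoter–eGFP reporter | input = 1,000 TRM-6 cells seeded per well | benchmarks = stimulated versus unstimulated wells as plate controls | measured by = automated fluorescence imaging of paraformaldehyde-fixed, Hoechst-counterstained cells, green channel | schedule = compound exposure 48 h, 37 °C | reagent = tamoxifen at 0.75 µM added at seeding for reporter induction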
Hits are given with their value; n = inactive.

SMILES	Insulin prom act
O=C(CCCc1nc(-c2ccc(Cl)cc2)no1)N1CCOCC1	n
C/C=C/C=N/Nc1nc(C)cc(=O)[nH]1	n
O=C1OC(c2ccc(F)cc2)=C/C1=C\c1ccc([N+](=O)[O-])o1	n
COc1ccc(-c2nn(C)c(=O)c3ccccc23)cc1CNC(=O)NC1CCCCC1	n
CC[n+]1c(/C=C/Nc2ccccc2)oc2ccccc21	137.5
CCOc1ccc2c(c1)C(C)=CC(C)(C)N2C(=O)Nc1ccccc1	80.6
O=[N+]([O-])/C=C1/CCCCCN1	n
CCOC(=O)c1nn(-c2ccc(Cl)cc2)c2nnc(Cc3ccccc3)c(=O)n12	n
COC(=O)c1cn(NC(=O)C2CCCO2)c(=O)c2ccccc12 (stereo not drawn)	n
CN(Cc1ccccc1)C(=O)CN1CCN(C(c2ccccc2)c2ccccc2)CC1	n
CN(C)S(=O)(=O)c1ccc(C(=O)Nc2ccc(CN3CCCC3)cc2)cc1	n
Cc1ccc(O)c(NC(=S)NC(=O)CC(C)C)c1	n
CN(C)C(=O)Cn1c(SCC(=O)NC2CCCCC2)nc2ccccc21	n
CCOc1ccccc1NC(=O)CN(C)S(=O)(=O)c1cnc[nH]1	n
COc1ccc(C2CC(=O)N(CCCN(C)CCc3ccc(OC)c(OC)c3)C2)cc1 (stereo not drawn)	n
CC[n+]1c(/C=C/Nc2ccccc2)oc2ccc(OC)cc21	455.6
CN(C)S(=O)(=O)c1ccc(N2CCCC2)c(C(=O)Nc2nc(-c3ccc(F)c(F)c3)cs2)c1	414.3
Cc1sc(NC(=O)C(C)C)c(C(=O)Nc2ccccc2)c1C	n
CCCNc1nc(N)nc(-c2cc(Cl)ccc2OC)n1	n
COC(=O)c1[nH]c2ccccc2c1NC(=O)CN1CCN(c2cccc(OC)c2)C(C)C1 (stereo not drawn)	n
Cc1nn(-c2ccccc2)c(Cl)c1CN(C(=O)CCl)c1ccc(Cl)cc1	n
O=C(CSc1ccc(Cl)cc1)Nc1ccc(-c2nc3ccccc3[nH]2)cc1	n
COc1ccccc1OCCSc1nnc(C)n1-c1ccccc1	82.9
O=C(CNC(=O)c1cccc(F)c1)N/N=C/c1ccc([N+](=O)[O-])s1	n
Cc1cc(N2CCN(S(=O)(=O)c3ccc(Cl)cc3)CC2)c2ccccc2n1	100
SMILES	Insulin prom act
CCCc1cc(=O)oc2cc(Oc3ncccn3)ccc12	154.5
O=C(Nc1ccccc1N1CCOCC1)c1ccccc1NS(=O)(=O)c1ccc(F)cc1	n
CC(C)(C)NC(=O)CSc1nnc(-c2ccncc2)o1	n
CCC(=O)Nc1nc2nc(C)cc(=O)n2[nH]1	n
Cc1cccc(CSCCNC(=O)c2ccc(CN3CCOCC3)cc2)c1	n
CC(=O)Oc1ccc2oc(=O)c3c(c2c1)CCCN3C(=O)CN1CCOCC1	n
CN(C)S(=O)(=O)c1cccc(C(=O)NCCc2ccccc2)c1	n
CC(Oc1ccccc1)C(=O)Nc1ccc(C(N)=O)cc1 (stereo not drawn)	174
Clc1ccc(C(c2nnnn2C2CCCC2)N2CCSCC2)cc1 (stereo not drawn)	n
CCOc1cc(NS(=O)(=O)c2ccc(Cl)cc2)c(OCC)cc1NC(=O)CC(C)C	n
OC(CN1CCN(c2ccccn2)CC1)Cn1c2ccccc2c2ccccc21 (stereo not drawn)	n
CC(C)(C)Nc1nc(OCC(F)(F)F)nc(OCC(F)(F)F)n1	n
CCSc1ncnc2c1sc1nc3c(cc12)COC(C)(C)C3	n
Cc1nnc(SCc2cc(=O)[nH]c(N3CCCCC3)n2)s1	n
NNC(=O)CNC(=O)CNS(=O)(=O)c1ccccc1	n
CC1Cc2cc(/C(O)=C3/C(=O)C(=O)N(CCN4CCOCC4)C3c3cccc(O)c3)ccc2O1 (stereo not drawn)	467
CN(C)c1nc(Nc2ccccc2)nc(Oc2ccc(=O)[nH]n2)n1	n
O=C(Nc1ccc(Cl)c(C(F)(F)F)c1)NC1CC2CCCC(C1)N2Cc1ccccc1 (stereo not drawn)	n
CCC(C)[C@@H](NC(=O)OC(C)(C)C)c1nnc(S(=O)(=O)Cc2cccc(C)c2)o1 (stereo partly drawn)	n
CCCOc1ccc(C2C(=O)N(C3CCCCCC3)CC(=O)N2Cc2ccco2)cc1OC (stereo not drawn)	n
C=CCn1c(C(CC(C)C)CC(C)O)n[nH]c1=S (stereo not drawn)	n
CCC(=O)N(Cc1cc2cc(OC)ccc2[nH]c1=O)c1ccc(C)cc1C	236.4
CCCCN1C(=O)C2Cc3c([nH]c4ccccc34)CN2C1=S (stereo not drawn)	n
CCCc1cc(NCc2ccccn2)n2c(nc3ccccc32)c1C#N	n
COc1ccccc1N(CC(=O)Nc1ccccc1C)S(C)(=O)=O	n
SMILES	Insulin prom act
Cc1ccc(NC(=O)c2cc(=O)c3ccccc3o2)cc1S(=O)(=O)N1CCCCC1	n
CCOCC(=O)Nc1nnc(COC)s1	n
CCN1CCN(S(=O)(=O)c2cc(C)c(OC)cc2C)CC1	n
CC(=O)c1c(C)oc2c1C(=O)c1ccccc1C2=O	n
Clc1ccccc1Cn1nnc(-c2cccs2)n1	569.2
Cc1nn(Cc2ccc(Cl)cc2)c(C)c1NC(=O)CCCn1nc([N+](=O)[O-])c(Cl)c1C	n
CN1CCC(=NNC(=O)CN(c2ccc(Oc3ccccc3)cc2)S(C)(=O)=O)CC1	454
C/C(Cn1nc([N+](=O)[O-])cc1C)=N\NC(=O)c1ccc(C(C)(C)C)cc1	n
CCn1c(SCC(=O)NC(=O)NC(C)(C)C)nc2ccccc21	129
CC(C)[C@H](NC(N)=O)C(=O)NCCc1ccc(Cl)cc1Cl	n
COc1ccc(CCNC2CC(=O)N(N(C)C)C2=O)cc1OC (stereo not drawn)	n
O=C(CCSCCC(=O)Nc1ccccc1F)Nc1ccccc1F	n
O=C(c1ccc(F)cc1)C1CCN(C(=O)NCc2ccccc2)CC1	n
CC(C)SCCCOc1ccc(C(C)(C)C)cc1	n
O=c1oc2ccccc2cc1-c1ccc(O)cc1O	n
CCC(C(=O)O)P(=O)(c1ccc(Cl)cc1)c1ccc(Cl)cc1 (stereo not drawn)	n
Cc1nn(C)c(C)c1CNC(=O)c1cc2n(n1)C(C(F)(F)F)CC(c1cccs1)N2 (stereo not drawn)	n
CCN(CC)CCCN1C(=O)C(=O)/C(=C(/O)c2ccc3c(c2)OCCO3)C1c1ccco1 (stereo not drawn)	n
O=C(C1CCN(C2CC(=O)N(c3cccc(Cl)c3)C2=O)CC1)N1CCCC1 (stereo not drawn)	n
Cn1nc(C(=O)NCc2ccccn2)c2ccccc2c1=O	n
COc1ccc(/C=N/NC(=O)CCNc2n[nH]c(=O)[nH]c2=O)c(OC)c1	n
COc1ccc(S(=O)(=O)N2CCOCC2)cc1NC(=O)Cc1ccc(Cl)c(Cl)c1	n
Cc1ccc(Oc2ncnc(N)c2[N+](=O)[O-])cc1C	312
Cc1nnc(SCC2CCCO2)n1-c1ccccc1 (stereo not drawn)	n
Cc1ccccc1N1C(=O)CC1(C#N)c1ccc(OCc2ccccc2)cc1 (stereo not drawn)	n
SMILES	Insulin prom act
O=C(O)c1cc2ccccc2n1-c1ccccc1	n
COc1ccc(S(=O)(=O)Nc2ccccc2C)cc1	n
Cc1cccnc1NC(=O)COc1ccc2oc3c(c2c1)CCCC3	433.3
CS(=O)(=O)N1N=C(c2cccs2)CC1c1ccco1 (stereo not drawn)	n
c1ccc(-c2nc(-n3nc4ccccc4n3)nc3ccccc23)cc1	146
CC(C)c1cc(NC(=O)CCl)on1	n
